Experimental data reported in ChEMBL document CHEMBL1138117, “Hybrid antibacterials. DNA polymerase-topoisomerase inhibitors” (J Med Chem, 2006).
Values after ≈ are worked out from the molar mass of the structure shown.

Columns and labels:
Escherichia coli = experiment: Antibacterial activity against Escherichia coli J53; format: functional
Enterococcus faecium [1] = experiment: Antibacterial activity against Vancomycin resistant Enterococcus faecium VRE 700802; format: functional
Mus musculus [2] = experiment: Effect on survival of mice after ip infection with Staphylococcus aureus Smith; format: functional
Summary of the method: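 Male Swiss-Webster mice (20–24 g) were given 10⁸ CFU of log-phase S. aureus Smith ip, grown in LB at 37 °C and washed in cold broth. A single iv tail-vein dose was given in DCP vehicle (10% DMA, 10% Cremophor EL in PBS, pH 9.5; 5 mL/kg) 15 min post-infection. Survival was scored at 72 h and ED50 derived.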

Mus musculus [3] = experiment: Effect on survival of mice after ip infection with Vancomycin resistant Enterococcus faecium VRE 700802 at 75 mg/kg twice at 15 and 135 min post injection; format: functional, Swiss Webster; conditions: route intraperitoneal
Mus musculus [4] = experiment: Effect on survival of mice after ip infection with Vancomycin resistant Enterococcus faecium VRE 700802 at 75 mg/kg twice at 15 and 195 min post injection; format: functional, Swiss Webster; conditions: route intraperitoneal
Summary of the method: (§1)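 Male Swiss-Webster mice were infected ip with the organism grown in brain-heart infusion broth at 37 °C to log phase and washed. It was given in 0.5 mL broth with 5% mucin; CFU were estimated from OD600. Groups of 5 or 10 received iv tail-vein doses in DCP vehicle at 5 mL/kg. Survivors were counted at 72 h.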

Mus musculus [5] = experiment: Effect on survival of mice infected with Enterococcus faecalis 29212 at 50 mg/kg twice at 15 and 135 min post injection; format: functional, Swiss Webster; summary of the method: as §1
Mus musculus [6] = experiment: Effect on survival of mice after ip infection with Vancomycin resistant Enterococcus faecium VRE 700802 at 50 mg/kg twice at 15 and 135 min post injection; format: functional, Swiss Webster; summary of the method: as §1
Mus musculus [7] = experiment: Effect on survival of mice infected with methicillin resistant Staphylococcus aureus 1094 at 75 mg/kg twice at 15 and 135 min post injection; format: functional, Swiss Webster
Summary of the method: (§2)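 Male Swiss-Webster mice were infected ip with 1×10⁷ CFU of log-phase MRSA 1094, grown in brain-heart infusion broth and given in 0.5 mL broth with 5% mucin. Doses in DCP vehicle were given iv by tail vein at 5 mL/kg. Survivors per treated group were counted at 72 h post-infection.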

Mus musculus [8] = experiment: Effect on survival of mice infected with methicillin resistant Staphylococcus aureus 1094 at 50 mg/kg twice at 15 and 135 min post injection; format: functional, Swiss Webster; summary of the method: as §2
[9] = system: DNA gyrase (Bacillus subtilis); experiment: Inhibition of Bacillus subtilis gyrase activity
Enterococcus faecalis = experiment: Antibacterial activity against Enterococcus faecalis 29212; format: functional
Enterococcus faecium [10] = experiment: Antibacterial activity against Enterococcus faecium 19434; format: functional
Staphylococcus aureus = experiment: Antibacterial activity against methicillin resistant Staphylococcus aureus MRSA 1094; format: functional
Mus musculus [11] = experiment: Effect on survival of mice infected with methicillin resistant Staphylococcus aureus 1094 at 25 mg/kg twice at 15 and 135 min post injection; format: functional, Swiss Webster; summary of the method: as §2
Mus musculus [12] = experiment: Effect on survival of mice infected with Enterococcus faecalis 29212 at 50 mg/kg, 15 min post injection; format: functional, Swiss Webster; summary of the method: as §1
Mus musculus [13] = experiment: Effect on survival of mice infected with Enterococcus faecalis 29212 at 25 mg/kg, 15 min post injection; format: functional, Swiss Webster; summary of the method: as §1
Mus musculus [14] = experiment: Effect on survival of mice infected with Enterococcus faecalis 29212 at 75 mg/kg, 15 min post injection; format: functional, Swiss Webster; summary of the method: as §1
Mus musculus [15] = experiment: Effect on survival of mice after ip infection with Vancomycin resistant Enterococcus faecium VRE 700802 at 50 mg/kg twice at 15 and 195 min post injection; format: functional, Swiss Webster; conditions: route intraperitoneal
Mus musculus [16] = experiment: Effect on survival of mice infected with Enterococcus faecalis 29212 at 25 mg/kg twice at 15 and 135 min post injection; format: functional, Swiss Webster; summary of the method: as §1
Mus musculus [17] = experiment: Effect on survival of mice after ip infection with Vancomycin resistant Enterococcus faecium VRE 700802 at 100 mg/kg, 15 min post injection; format: functional, Swiss Webster; conditions: route intraperitoneal; summary of the method: as §1

In the case of `CCc1cc(Nc2cc(=O)n(CCCCN3CCN(c4c(F)cc5c(=O)c(C(=O)O)cn(C6CC6)c5c4F)CC3C)c(=O)[nH]2)ccc1C` (stereo not given), the MIC (Escherichia coli) is reported as 5 µg/mL (≈ 7.54 µM), the MIC (Enterococcus faecium [1]) is reported as 0.625 µg/mL (≈ 0.943 µM) and the ED50 (Mus musculus [2]) is reported as 15 mg/kg. It also gave an Activity (Mus musculus [3]) of 0%, an Activity (Mus musculus [4]) of 45% and an Activity (Mus musculus [5]) of 80%. It also gave an Activity (Mus musculus [6]) of 10%, an Activity (Mus musculus [7]) of 55% and an Activity (Mus musculus [8]) of 0%. The IC50 [9] was 21.7 µg/mL (≈ 32.7 µM), the MIC (Enterococcus faecalis) was 1.25 µg/mL (≈ 1.89 µM) and the MIC (Enterococcus faecium [10]) was 1.25 µg/mL (≈ 1.89 µM). For the same compound, the MIC (Staphylococcus aureus) was 1.25 µg/mL (≈ 1.89 µM), the Activity (Mus musculus [11]) was 5% and the Activity (Mus musculus [12]) was 40%. For the same compound, the Activity (Mus musculus [13]) was 13%, the Activity (Mus musculus [14]) was 80% and the Activity (Mus musculus [15]) was 0%. For the same compound, the Activity (Mus musculus [16]) was 40% and the Activity (Mus musculus [17]) was 10%.
